Laboratory results reported in ChEMBL document CHEMBL1151249, “Cytotoxic and antimicrobial constituents of the bark of Diospyros maritima collected in two geographical locations in Indonesia” (J Nat Prod, 2004).
In brackets after ≈: the same amount, converted by molar mass. Activity calls are given as the source filed them. No cut-off for these calls is given here.

Assays:
KB [1] = assay: Cytotoxicity against human KB cells; type: functional, cell-based; settings: read-out: ED50 (the source's name)
Lu1 [2] = assay: Cytotoxicity against human Lu1 cells; type: functional; settings: read-out: ED50 (the source's name)
LNCaP [3] = assay: Cytotoxicity against human LNCAP cells; type: functional; settings: read-out: ED50 (the source's name)
[4] = Cytotoxicity against human HUVEC; type: cell-based; settings: HUVEC cells, read-out: ED50 (the source's name)
Micrococcus luteus [5] = assay: Antimicrobial activity against Micrococcus luteus after 18 hrs by zone-of-inhibition assay; type: functional, organism-based
Micrococcus luteus [6] = assay: Antimicrobial activity against Micrococcus luteus assessed as 99.9 % growth inhibition after 18 hrs by zone-of-inhibition assay; type: functional
Staphylococcus aureus [7] = assay: Antimicrobial activity against Staphylococcus aureus after 18 hrs by zone-of-inhibition assay; type: functional, organism-based
Staphylococcus aureus [8] = assay: Antimicrobial activity against Staphylococcus aureus assessed as 99.9 % growth inhibition after 18 hrs by zone-of-inhibition assay; type: functional
[9] = tested on: Mycolicibacterium smegmatis; assay: Antimicrobial activity against Mycobacterium smegmatis after 18 hrs by zone-of-inhibition assay; type: functional, organism-based
[10] = tested on: Mycolicibacterium smegmatis; assay: Antimicrobial activity against Mycobacterium smegmatis assessed as 99.9 % growth inhibition after 18 hrs by zone-of-inhibition assay; type: functional
Mycobacterium avium [11] = assay: Antimicrobial activity against Mycobacterium avium after 18 hrs by zone-of-inhibition assay; type: functional, organism-based
Mycobacterium avium [12] = assay: Antimicrobial activity against Mycobacterium avium assessed as 99.9 % growth inhibition after 18 hrs by zone-of-inhibition assay; type: functional
Candida albicans [13] = assay: Antifungal activity against Candida albicans after 18 hrs by zone-of-inhibition assay; type: functional, organism-based; settings: Candida albicans, 18 h
Cryptococcus neoformans [14] = assay: Antifungal activity against Cryptococcus neoformans after 18 hrs by zone-of-inhibition assay; type: functional, organism-based; settings: Cryptococcus neoformans, 18 h
Cryptococcus neoformans [15] = assay: Antifungal activity against Cryptococcus neoformans assessed as 99.9 % growth inhibition after 18 hrs by zone-of-inhibition assay; type: functional
Saccharomyces cerevisiae [16] = assay: Antifungal activity against Saccharomyces cerevisiae after 18 hrs by zone-of-inhibition assay; type: functional, organism-based
Saccharomyces cerevisiae [17] = assay: Antifungal activity against Saccharomyces cerevisiae assessed as 99.9 % growth inhibition after 18 hrs by zone-of-inhibition assay; type: functional
Aspergillus niger [18] = assay: Antifungal activity against Aspergillus niger after 18 hrs by zone-of-inhibition assay; type: functional, organism-based
Aspergillus niger [19] = assay: Antifungal activity against Aspergillus niger assessed as 99.9 % growth inhibition after 18 hrs by zone-of-inhibition assay; type: functional
Mus musculus [20] = assay: Toxicity in human KB cell xenografted mouse assessed as body weight loss at 5 mg/kg; type: organism-based; set-up: dose 5 mg/kg; settings: in vivo
Outline: (§1)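 In vivo hollow fiber assay in mice, with KB, LNCaP or Lu1 cancer cells at intraperitoneal and subcutaneous sites. Doses ranged from 1.25 to 10 mg/kg, with six mice per dose group. Body weight and deaths were recorded alongside tumor-cell growth inhibition.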

Mus musculus [21] = assay: Toxicity in human LNCaP cell xenografted mouse assessed as body weight loss at 5 mg/kg; type: organism-based; set-up: dose 5 mg/kg; settings: in vivo; outline: as §1
Mus musculus [22] = assay: Toxicity in human LU1 cell xenografted mouse assessed as body weight loss at 5 mg/kg; type: organism-based; set-up: dose 5 mg/kg; settings: in vivo; outline: as §1
Candida albicans [23] = assay: Antimicrobial activity against Candida albicans assessed as 99.9 % growth inhibition after 18 hrs by zone-of-inhibition assay; type: functional
KB [24] = assay: Antitumor activity against human KB cell xenografted mouse by hollow fiber assay; type: functional, cell-based
Outline: (§2)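 Hollow fiber assay in mice with KB, LNCaP or Lu1 cells in fibers implanted at intraperitoneal and subcutaneous sites. Mice were treated by injection at doses from 1.25 to 10 mg/kg or up to 50 mg/kg. Tumor cell growth inhibition in the fibers was assessed at each site.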

Lu1 [25] = assay: Antitumor activity against human Lu1 cell xenografted mouse by hollow fiber assay; type: functional, cell-based; outline: as §2
LNCaP [26] = assay: Antitumor activity against human LNCAP cell xenografted mouse by hollow fiber assay; type: functional, cell-based; outline: as §2
Mus musculus [27] = assay: Toxicity in human KB cell xenografted mouse at 50 mg/kg; type: organism-based; set-up: dose 50 mg/kg; settings: in vivo
Mus musculus [28] = assay: Toxicity in human LNCaP cell xenografted mouse at 50 mg/kg; type: organism-based; set-up: dose 50 mg/kg; settings: in vivo
Mus musculus [29] = assay: Toxicity in human LU1 cell xenografted mouse at 50 mg/kg; type: organism-based; set-up: dose 50 mg/kg; settings: in vivo

| Structure (SMILES) | EC50 (KB [1]) | EC50 (Lu1 [2]) | EC50 (LNCaP [3]) | CC50 [4] | IC50 (Micrococcus luteus [5]) | Activity (Micrococcus luteus [6]) | IC50 (Staphylococcus aureus [7]) | Activity (Staphylococcus aureus [8]) | IC50 [9] | Activity [10] | IC50 (Mycobacterium avium [11]) | Activity (Mycobacterium avium [12]) | IC50 (Candida albicans [13]) | IC50 (Cryptococcus neoformans [14]) | Activity (Cryptococcus neoformans [15]) | IC50 (Saccharomyces cerevisiae [16]) | Activity (Saccharomyces cerevisiae [17]) | IC50 (Aspergillus niger [18]) | Activity (Aspergillus niger [19]) | Activity (Candida albicans [23]) | further results |
| --- | --- | --- | --- | --- | --- | --- | --- | --- | --- | --- | --- | --- | --- | --- | --- | --- | --- | --- | --- | --- | --- |
| CC1=CC(=O)c2c(O)cccc2C1=O [PLUMBAGIN] | 0.3 µg/mL (≈ 1.59 µM) | 0.3 µg/mL (≈ 1.59 µM) | 0.4 µg/mL (≈ 2.13 µM) | 0.4 µg/mL (≈ 2.13 µM) | 80 µg/mL (≈ 425 µM) | 600 µg/mL | 100 µg/mL (≈ 531 µM) | 600 µg/mL | 300 µg/mL (≈ 1590 µM) | >1000 µg/mL | 600 µg/mL (≈ 3190 µM) | >1000 µg/mL | 9 µg/mL (≈ 47.8 µM) | 20 µg/mL (≈ 106 µM) | 40 µg/mL | 10 µg/mL (≈ 53.1 µM) | 40 µg/mL | 20 µg/mL (≈ 106 µM) | 400 µg/mL | >1000 µg/mL | Activity (Mus musculus [20]): Toxic; Activity (Mus musculus [21]): Toxic; Activity (Mus musculus [22]): Toxic |
| CC1=CC(=O)c2c(ccc(C3=C(C)C(=O)c4cccc(O)c4C3=O)c2O)C1=O [CHITRANONE] | 0.3 µg/mL (≈ 0.801 µM) | 1.1 µg/mL (≈ 2.94 µM) | 2.2 µg/mL (≈ 5.88 µM) | 2.1 µg/mL (≈ 5.61 µM) | 10 µg/mL (≈ 26.7 µM) | >1000 µg/mL | 90 µg/mL (≈ 240 µM) | >1000 µg/mL | 6 µg/mL (≈ 16 µM) | 20 µg/mL | 5 µg/mL (≈ 13.4 µM) | 90 µg/mL | 10 µg/mL (≈ 26.7 µM) | 3 µg/mL (≈ 8.01 µM) | 10 µg/mL | 3 µg/mL (≈ 8.01 µM) | 10 µg/mL | 6 µg/mL (≈ 16 µM) | >1000 µg/mL | >1000 µg/mL | – |
| CC12C(=O)c3cccc(O)c3C(=O)C1CC1=C2C(=O)c2c(O)cccc2C1=O (stereo unspecified) [ZEYLANONE] | 2.1 µg/mL (≈ 5.61 µM) | 14.5 µg/mL (≈ 38.7 µM) | 3.3 µg/mL (≈ 8.82 µM) | 3.3 µg/mL (≈ 8.82 µM) | 50 µg/mL (≈ 134 µM) | >800 µg/mL | 6 µg/mL (≈ 16 µM) | >800 µg/mL | 50 µg/mL (≈ 134 µM) | 400 µg/mL | 200 µg/mL (≈ 534 µM) | – | 3 µg/mL (≈ 8.01 µM) | 10 µg/mL (≈ 26.7 µM) | 100 µg/mL | 10 µg/mL (≈ 26.7 µM) | 500 µg/mL | 30 µg/mL (≈ 80.1 µM) | >800 µg/mL | 3 µg/mL | – |
| Cc1cc(O)c2c(c1)C(=O)C=CC2=O [RAMENTACEONE] | 4.1 µg/mL (≈ 21.8 µM) | 13.2 µg/mL (≈ 70.1 µM) | 3.7 µg/mL (≈ 19.7 µM) | 5.7 µg/mL (≈ 30.3 µM) | 20 µg/mL (≈ 106 µM) | 1000 µg/mL | 200 µg/mL (≈ 1060 µM) | >1000 µg/mL | 40 µg/mL (≈ 213 µM) | 600 µg/mL | 5 µg/mL (≈ 26.6 µM) | – | 0.3 µg/mL (≈ 1.59 µM) | 0.3 µg/mL (≈ 1.59 µM) | 1 µg/mL | 0.3 µg/mL (≈ 1.59 µM) | 1 µg/mL | 5 µg/mL (≈ 26.6 µM) | 300 µg/mL | 20 µg/mL | – |
| CC1=CC(=O)c2c(O)ccc(-c3ccc(O)c4c3C(=O)C(C)=CC4=O)c2C1=O [MARITINONE] | 0.3 µg/mL (≈ 0.801 µM) | 1.4 µg/mL (≈ 3.74 µM) | 2.2 µg/mL (≈ 5.88 µM) | 2.2 µg/mL (≈ 5.88 µM) | 200 µg/mL (≈ 534 µM) | >1000 µg/mL | 9 µg/mL (≈ 24 µM) | 300 µg/mL | 20 µg/mL (≈ 53.4 µM) | 80 µg/mL | 600 µg/mL (≈ 1600 µM) | – | 40 µg/mL (≈ 107 µM) | 20 µg/mL (≈ 53.4 µM) | 200 µg/mL | 9 µg/mL (≈ 24 µM) | 80 µg/mL | 40 µg/mL (≈ 107 µM) | >1000 µg/mL | 40 µg/mL | Activity (KB [24]): inactive; Activity (Lu1 [25]): inactive; Activity (LNCaP [26]): inactive; Activity (Mus musculus [27]): Toxic; Activity (Mus musculus [28]): Toxic; Activity (Mus musculus [29]): Toxic |
